B2AR ag = human beta-2 adrenergic receptor agonism by FAP; P07550; Am2.2-beta2AR cells, FAP receptor internalization, flow cytometry; response, % (concentration not given with the values); 340,000 compounds, 0.43% hits; AID 504454;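 active = response above a set limit, near 3 SD of response in nonfluorescent compounds, cut at about 42% in these data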
CHOP inhibitor = CHOP inhibition in unfolded protein response | CHO-K1 CHOP-promoter luciferase, tunicamycin-induced, 15-18 h | inhibition, % at 10 µM | 220,000 compounds, 3.8% hits | AID 2732;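 active = compounds that reduced the stress-induced luciferase reporter signal by more than about 70% of percent inhibition, limit read from the data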
UPR CHOP act = apoptotic UPR (CHOP) activation. CHO-CHOP luciferase reporter, luminescence; percent of tunicamycin response over DMSO baseline. activation, % at 10 µM. 330,000 compounds, 0.34% hits. AID 449763;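 active = at 10 µM dose, activation of 40% or more, normalized to positive control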
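Assay system: CHO-CHOP cells, stable luciferase reporter of PERK-eIF2a-CHOP signalling / Buffer or medium: F12 plus 10% serum / Compound dosing: one dose, 10 µM in 0.5% DMSO / Times: 6 h compound treatment, 37 °C / Technique: luciferase luminescence / Read-out: % reporter activation, DMSO baseline versus tunicamycin full activation / Benchmarks: tunicamycin and DMSO controls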
UPR XBP1 act = activators of adaptive arm of unfolded protein response (XBP1). CHO-XBP1 luciferase reporter, IRE1-XBP1 UPR activation, luminescence; percent of tunicamycin response, DMSO as zero. activation, % at 20 µM. 330,000 compounds, 0.33% hits. AID 463104;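 active = versus positive control, 20 µM dose yields 30% or more activation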
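Material: IRE1-XBP1 luciferase reporter CHO line / Quantity: one thousand reporter cells per well / Buffer or medium: F12 with 10% serum / Compound: 20 µM single concentration, DMSO 1% / Times: 6 h treatment, 37 °C / Detection: Steady-Glo luciferase glow luminescence, 10 min after reagent addition / Benchmarks: tunicamycin high, DMSO low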
VLA-4 inh = inhibition in a human VLA-4 binding assay. 330,000 compounds, 0.2% hits. AID 2557. VLA-4 expressing cells, ligand binding flow cytometry. inhibition, % (about 7 µM as worked out from the volumes in the protocol); in the data active = inhibition above about 50%
Target sequence (P13612 whole entry, looked up): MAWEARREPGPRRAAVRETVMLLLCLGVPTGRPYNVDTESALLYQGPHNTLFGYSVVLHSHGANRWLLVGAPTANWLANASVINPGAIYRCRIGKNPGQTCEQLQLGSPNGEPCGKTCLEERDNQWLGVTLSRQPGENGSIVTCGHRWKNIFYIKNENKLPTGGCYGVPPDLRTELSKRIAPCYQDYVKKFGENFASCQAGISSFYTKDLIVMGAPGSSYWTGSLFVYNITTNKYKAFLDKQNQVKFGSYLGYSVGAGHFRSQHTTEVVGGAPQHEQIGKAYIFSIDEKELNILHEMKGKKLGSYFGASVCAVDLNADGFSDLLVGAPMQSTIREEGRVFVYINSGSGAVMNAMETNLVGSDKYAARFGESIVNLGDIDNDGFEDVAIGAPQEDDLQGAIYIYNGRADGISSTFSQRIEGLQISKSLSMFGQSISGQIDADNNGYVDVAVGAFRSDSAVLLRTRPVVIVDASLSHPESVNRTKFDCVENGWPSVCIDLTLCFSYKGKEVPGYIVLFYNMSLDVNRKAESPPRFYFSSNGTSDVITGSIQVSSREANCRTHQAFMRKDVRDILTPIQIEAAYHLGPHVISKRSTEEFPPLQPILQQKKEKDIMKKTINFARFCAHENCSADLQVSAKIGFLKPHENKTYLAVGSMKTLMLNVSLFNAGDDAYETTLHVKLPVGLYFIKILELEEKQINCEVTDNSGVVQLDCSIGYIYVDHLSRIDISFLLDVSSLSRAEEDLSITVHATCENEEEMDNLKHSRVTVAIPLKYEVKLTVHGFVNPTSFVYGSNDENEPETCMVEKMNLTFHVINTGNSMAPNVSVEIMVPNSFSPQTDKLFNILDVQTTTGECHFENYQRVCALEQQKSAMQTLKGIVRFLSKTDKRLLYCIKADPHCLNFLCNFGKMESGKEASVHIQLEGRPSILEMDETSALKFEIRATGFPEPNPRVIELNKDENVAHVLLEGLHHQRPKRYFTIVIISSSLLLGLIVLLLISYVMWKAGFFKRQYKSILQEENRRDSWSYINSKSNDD
Each line names hits and unclear results; the compound was inactive in the other large screens. The full list was thinned out, with hits kept by preference.

CCc1ccc(-c2nc3ccc(Br)cc3c(C(=O)O)c2C)s1	none (no result: CHOP inhibitor)
COc1cccc(OCC(=O)NNC(=O)c2ccc(-c3ccccc3)cc2)c1	CHOP inhibitor 80
COc1cccc(/C=C/C(=O)c2cccc([N+](=O)[O-])c2)c1	B2AR ag 94
Oc1ccc(N=Nc2c(O)ccc3ccccc23)cc1	CHOP inhibitor 92
CC(C)C[C@@H](NC(=O)C1CCC(CNC(=O)[C@H](Cc2ccccc2)NC(=O)OC(C)(C)C)CC1)C(=O)O (stereo partly specified)	none (no result: CHOP inhibitor, VLA-4 inh)
c1cncc(-c2nc(NCC3COc4ccccc4O3)c3ccccc3n2)c1 (stereo unspecified)	none
CC1(C)CC(=O)C(/C=N/c2ncccc2C(=O)O)=C(O)C1	CHOP inhibitor 78
Cc1c(NC2=CC(=O)CC(C)(C)C2)ccc([N+](=O)[O-])c1C	CHOP inhibitor 85
Cc1sc(NC(=O)c2sc3nc4c(C)cccc4cc3c2N)c(C#N)c1C	none
Cc1[nH]c2ccccc2c1CCNC(=O)c1ccc2c(c1[N+](=O)[O-])C(=O)c1ccccc1C2=O	none
CCOC(=O)c1cc(CC)sc1NC(=O)c1ccc(N2C(=O)CCC2=O)cc1	none
Cc1ccc(-c2cc(-c3ccccc3Cl)[nH]n2)c(O)c1	none
COc1ccc(CCNc2cc(C)nc3c(-c4ccc(Cl)cc4)cnn23)cc1OC	none
COc1ccc(CNc2cc(C)nc3ccc(OC)cc23)cc1	none (no result: CHOP inhibitor)
Oc1ccc(Cl)cc1C1=NNC(c2ccc(Cl)cc2)C1 (stereo unspecified)	CHOP inhibitor 78
Oc1cc(-c2ccccc2)c2ccccc2c1	CHOP inhibitor 101
S=C(NCCSCc1ccccc1Cl)Nc1ccccc1	CHOP inhibitor 71.4
COc1ccc(S(=O)(=O)N2CC(C)N(C(=O)N(C)C)C2C(C)C)cc1 (stereo unspecified)	none (no result: CHOP inhibitor)
CCOC(=O)c1cc2c(nc1C)-c1cc(Cl)cc(Cl)c1OC2O (stereo unspecified)	CHOP inhibitor 88.7
COc1ccc(OC(=O)COc2ccc(C)cc2)cc1	none
O=c1cc(/C=C/c2ccccc2)oc2ccccc12	CHOP inhibitor 74
CCc1ccccc1NCC(=O)Nc1ccc(Cl)c(C(F)(F)F)c1	CHOP inhibitor 79
O=C(CN1C(=O)c2ccccc2S1(=O)=O)c1ccccc1	none
CC1=C(C(=O)OCc2ccccc2)C(c2cccnc2)n2ncnc2N1 (stereo unspecified)	none
COc1c(O)cc2c(c1O)C(=O)CC(c1ccccc1)O2 (stereo unspecified)	none (no result: B2AR ag, VLA-4 inh)
NC(N)=N/N=C/c1cc([N+](=O)[O-])ccc1O	none
COc1nnc(-c2ccc(N3CCCCC3)c(NC(=O)C3CCCCC3)c2)c2ccccc12	CHOP inhibitor 80
CCCC(=O)n1nc(-c2ccc(Cl)cc2)nc1SC	CHOP inhibitor 78
COC(=O)CCN(C1CCCCC1)S(=O)(=O)c1ccc(S(=O)(=O)NC2CCCCC2)cc1	CHOP inhibitor 75
CCCn1c(=O)c(C(=O)NNS(=O)(=O)c2ccc(C)cc2)c(O)c2ccccc21	CHOP inhibitor 90
CC[C@H](CO)Nc1nc(Nc2cccc(Cl)c2)c2ncn(C(C)C)c2n1	CHOP inhibitor 83
CCO/N=C1\C(=O)N(c2ccccc2)c2ccccc21	none
Cc1cc(C)cc(N(CC(=O)N2CCN(c3ccccc3)CC2)S(=O)(=O)c2c(C)noc2C)c1	CHOP inhibitor 75.6
CC(=O)c1ccc(NC(=S)NC(C)c2ccc(Cl)cc2Cl)cc1 (stereo unspecified)	CHOP inhibitor 73
COc1ccc(NC2CCCN(C(=O)c3cccc(N4CCNC4=O)c3)C2)cc1 (stereo unspecified)	none (no result: CHOP inhibitor)
COc1cccc(-c2nnc3sc(C4CCCCC4)nn23)c1	CHOP inhibitor 74
Clc1ccc(CN2CCCCCCC2)cc1Cl	CHOP inhibitor 79
COc1cc(NC(=O)c2ccno2)cc(C(=O)Nc2cccc(C(F)(F)F)c2)c1	none
O=C(O)c1ccc(Nc2nc3c(s2)CCCC3)cc1	CHOP inhibitor 91
CSc1ccccc1NC(=O)Nc1cccc(Cl)c1C	none
CC(=O)c1c(C)oc2ccc(NS(=O)(=O)c3cccs3)cc12	none
CSC1=NC(=O)/C(=C\c2cccc3ccccc23)S1	CHOP inhibitor 103
O=C(/C=C/c1ccc(Cl)cc1Cl)N(Cc1ccc(Cl)cc1)C1CCS(=O)(=O)C1 (stereo unspecified)	CHOP inhibitor 79
CCOC(=O)c1ccc(N/C=C/C(=O)c2ccc(OC)c(OC)c2)cc1	none
CC(=O)NNS(=O)(=O)c1scc(S(=O)(=O)c2ccc(Cl)cc2)c1C	none (no result: CHOP inhibitor)
O=C(CCc1ccccc1)NC(c1cccs1)c1cc(Cl)c2cccnc2c1O (stereo unspecified)	CHOP inhibitor 89.4 (no result: UPR CHOP act, UPR XBP1 act, VLA-4 inh)
O=C(Nc1ccc(COc2ccccc2)cc1)Nc1cccc(C(=O)O)c1	none (no result: CHOP inhibitor)
Cc1cccc(OCC(=O)O/N=C(\N)c2ccc(Br)cc2)c1	none
CC1CCC(NC(=O)c2ccc(CNc3c(NC4CCCCC4)c(=O)c3=O)cc2)CC1 (stereo unspecified)	none
Nc1cccc2c1C(=O)N(C(=O)/C=C/c1cccc(Br)c1)C2=O	none (no result: UPR CHOP act, UPR XBP1 act, VLA-4 inh)
CCCc1cc(=O)oc2cc(OCC(=O)NCCCN3CCOCC3)c(Cl)cc12	none (no result: CHOP inhibitor)
Cc1cc(=O)oc2c3c(cc(OCC(=O)N[C@@H](CC(C)C)C(=O)O)c12)OC(C)(C)CC3	none (no result: CHOP inhibitor)
COc1ccccc1CNC(=O)/C=C/c1ccc(Br)o1	B2AR ag 70.8
Oc1ccc2ccccc2c1C=Nc1ccc(N2CCOCC2)cc1	CHOP inhibitor 78.0 (no result: B2AR ag)
COc1cc(C)ccc1OCCOc1ccccc1Cl	CHOP inhibitor 76.1
CCOc1cc(S(=O)(=O)NC2CCCCCC2)ccc1F	CHOP inhibitor 76
O=C(Nc1ccc(N2CCCC2)cc1)c1ccc(Cl)cc1Cl	none (no result: CHOP inhibitor)
O=C(Nc1ccc(S(=O)(=O)N2CCCCC2)cc1)c1ccc(CN2CCc3ccccc3C2)cc1	CHOP inhibitor 80
NC(=S)N1OC[C@@H]2COc3ccc4ccccc4c3[C@@H]21	CHOP inhibitor 77
CCc1ccc(S(=O)(=O)/N=C2\C=C(Nc3ccc(C(=O)O)cc3)C(=O)c3ccccc32)cc1	none (no result: CHOP inhibitor)
C/C(=C\C(=O)c1ccc(C)cc1)Nc1cccc(O)c1	CHOP inhibitor 94
COc1ccc2nc3ccccc3nc2c1NC(=O)c1ccc(Br)cc1	CHOP inhibitor 79
COc1ccc(S(=O)(=O)Nc2ccc3ccccc3c2)cc1C	CHOP inhibitor 89
O=C(Nc1ccc2oc(-c3ccc(F)cc3)nc2c1)c1ccccc1F	none
O=C(Nc1ccccc1)c1ccc(CN2CCc3ccccc3C2)cc1	none

Bioassay records as filed in PubChem BioAssay.
